Measurements from ChEMBL document CHEMBL1157098, “AMP-activated protein kinase (AMPK) activation by benzofurans and coumestans isolated from Erythrina abyssinica” (J Nat Prod, 2010).
Active and inactive are the calls of the source. The rule behind the calls is not given here.

Assays:
Format in all cases: cell-based
[1] = molecular target: 5'-AMP-activated protein kinase catalytic subunit alpha-1 (Mus musculus) (UniProt Q5EG47); assay: Activation of AMPKalpha in differentiated mouse C2C12 cells assessed as phosphorylated-AMPK level at 10 uM after 30 mins by Western blot analysis relative to control
Sequence of 5'-AMP-activated protein kinase catalytic subunit alpha-1 (Mus musculus) (Q5EG47 whole entry): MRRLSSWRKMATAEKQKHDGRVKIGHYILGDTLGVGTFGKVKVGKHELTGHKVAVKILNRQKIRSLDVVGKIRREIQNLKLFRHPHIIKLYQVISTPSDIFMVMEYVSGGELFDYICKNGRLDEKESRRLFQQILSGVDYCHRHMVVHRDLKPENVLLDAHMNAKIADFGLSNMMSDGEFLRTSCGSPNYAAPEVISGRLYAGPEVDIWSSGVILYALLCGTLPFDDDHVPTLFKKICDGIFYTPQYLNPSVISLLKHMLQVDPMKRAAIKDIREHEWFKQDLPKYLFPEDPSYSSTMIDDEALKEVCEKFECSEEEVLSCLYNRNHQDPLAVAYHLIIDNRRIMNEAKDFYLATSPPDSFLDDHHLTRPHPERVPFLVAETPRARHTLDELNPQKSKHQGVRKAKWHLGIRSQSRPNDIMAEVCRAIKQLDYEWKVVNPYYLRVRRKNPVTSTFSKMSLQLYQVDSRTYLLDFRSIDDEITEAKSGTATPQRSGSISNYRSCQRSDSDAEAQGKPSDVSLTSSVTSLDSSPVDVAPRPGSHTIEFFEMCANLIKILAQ
Summary of the method: (§1)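 C2C12 myoblasts seeded at 10^5 cells/well and differentiated at confluence in DMEM with 5% horse serum, medium changed every 48 h until myotubes formed. Myotubes exposed to compounds for 30 min, lysed in EBC buffer (50 mM Tris-HCl pH 7.6, 120 mM NaCl, 1 mM EDTA, 0.5% NP-40, 50 mM NaF). About 30 µg protein immunoblotted for phospho-AMPKα Thr172, phospho-ACC Ser79, total AMPK, β-actin.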

[2] = molecular target: 5'-AMP-activated protein kinase catalytic subunit alpha-1 (Mus musculus) (UniProt Q5EG47); assay: Activation of AMPKalpha in differentiated mouse C2C12 cells assessed as phosphorylated-ACC level at 10 uM after 30 mins by Western blot analysis relative to control; summary of the method: as §1
[3] = molecular target: 5'-AMP-activated protein kinase catalytic subunit alpha-1 (Mus musculus) (UniProt Q5EG47); assay: Activation of AMPKalpha in differentiated mouse C2C12 cells assessed as change in AMPK level at 10 uM after 30 mins by Western blot analysis relative to control; summary of the method: as §1

Structure (SMILES)	Activity [1]	Activity [2]	Activity [3]
COc1cc(C2(C=O)COc3cc(O)ccc32)c(OC)cc1O (stereo not drawn)	inactive	inactive	inactive
COc1ccc2c(oc3c4ccc(O)cc4oc(=O)c23)c1CC=C(C)C	Active	Active	inactive
COc1ccc2c(C=O)c(-c3ccc(O)cc3O)oc2c1CC=C(C)C	Active	Active	inactive
COc1cc([C@@H]2COc3cc(O)ccc32)c(OC)cc1O	inactive	inactive	inactive
CC(C)=CCc1c(O)ccc2c1oc1c3ccc(O)cc3oc(=O)c21	Active	Active	inactive

The remaining lines, values ahead:

Activity [1]	Activity [2]	Activity [3]	Structure (SMILES)
Active	Active	inactive	CC(C)=CCc1cc2c(cc1O)oc(=O)c1c3ccc(O)c(CC=C(C)C)c3oc21
inactive	inactive	inactive	CC(C)=CCc1cc(-c2oc3c(CC=C(C)C)c(O)ccc3c2C=O)c(O)cc1O
–	Active	inactive	CC(C)=CCc1cc(-c2oc3c(CC=C(C)C)c(O)ccc3c2C(=O)O)c(O)cc1O
